As usually defined, the IC50 is the midpoint of a concentration-inhibition curve. A higher IC50 goes with lower potency.

The text below walks through data of ChEMBL document CHEMBL1151481, “Cytotoxic polyprenylated xanthones from the resin of Garcinia hanburyi” (J Nat Prod, 2009).

The assay concerns HeLa. The experiment in a line: Cytotoxicity against human HeLa cells after […] by MTT assay. Type of assay: functional, cell-based. An outline of the steps:
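MTT read-out on HeLa cells, with an adriamycin positive control. Each determination was run in triplicate and reported as mean ± SEM. The 50% inhibitory concentration was obtained by interpolating concentration–inhibition curves.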
Background: Tetrazolium dyes change colour on reduction, which living cells bring about.

Consider `C=C(C)C1CCC2(C)CC1c1c(O)c3c(c(CC=C(C)C)c1O2)O[C@]12C(=C[C@]4(OC)C[C@H]1C(C)(C)O[C@@]2(C/C=C(/C)C(=O)O)C4=O)C3=O` (stereo partly specified), for which, where the note is “Homo sapiens, HeLa”, the midpoint of inhibition, the IC50, lay at 910 nM.
The compound `CO[C@]12C=C3C(=O)c4c(O)c5c(c(CC=C(C)C)c4O[C@@]34[C@@H](C1)C(C)(C)O[C@@]4(C/C=C(/C)C(=O)O)C2=O)O[C@@](C)(CCC=C(C)C)C=C5` displayed an IC50 (Homo sapiens, HeLa) of 850 nM.
On the same count and under the same terms, in the case of `CO[C@]12C=C3C(=O)c4c(O)c5c(c(CC=C(C)C)c4O[C@@]34[C@@H](C1)C(C)(C)O[C@@]4(C/C=C(/C)CO)C2=O)OC(C)(C)C=C5` it was 1210 nM.
Regarding `CC(C)=CCC/C(C)=C/Cc1c(O)c(CC=C(C)C)c2c(c1O)C(=O)C1C=CCC3C(C)(C)OC4(CC=C(C)C(=O)O4)C13O2` (stereo unspecified), under “Homo sapiens, HeLa”, it took 8680 nM to reach half-maximal inhibition (IC50).
Still for that read-out and setting: in the case of `COC(=O)/C(C)=C\C[C@@]12OC(C)(C)[C@@H]3C[C@@H](CC4C(=O)c5c(O)c6c(c(CC=C(C)C)c5O[C@]431)OC(C)(C)C=C6)C2=O` (stereo partly specified) it was 111000 nM; in that of `CC(C)=CCc1c2c(c(O)c3c1O[C@]14C(C3=O)[C@@H](O)[C@@H]3C[C@H]1C(C)(C)O[C@@]4(C/C=C(/C)C(=O)O)C3=O)C=CC(C)(C)O2` (stereo partly specified), 1710 nM.
Still for that read-out and setting: in the case of `CO[C@]12C=C3C(=O)c4c(O)c5c(c(CC=C(C)C)c4O[C@@]34[C@@H](C1)C(C)(C)O[C@@]4(C/C=C(/C)C(=O)O)C2=O)O[C@](C)(CCC=C(C)C)C=C5` it was 930 nM.
On the same count and under the same terms, in the case of `CC(C)=CCC/C(C)=C/COc1cc(O)c2c(c1CC=C(C)C)O[C@]13C(=C[C@@H]4C[C@H]1C(C)(C)O[C@@]3(CC=C(C)C)C4=O)C2=O` it was 4090 nM.
Regarding `CC(C)=CCC/C(C)=C/Cc1c(O)c(CC=C(C)C)c2c(c1O)C(=O)C1C(O)[C@@H]3C[C@H]4C(C)(C)O[C@@](C/C=C(/C)C(=O)O)(C3=O)[C@@]14O2` (stereo partly specified), it took 5080 nM to reach half-maximal inhibition (Homo sapiens, HeLa) (IC50).
Same read-out and setting: in the case of `CC(C)=CCCC1(C)C=Cc2c(O)c3c(c(CC=C(C)C)c2O1)O[C@]12C(C3=O)C(O)[C@@H]3C[C@H]1C(C)(C)O[C@@]2(C/C=C(/C)C(=O)O)C3=O` (stereo in doubt; 13) it was 640 nM.
For `CC(C)=CCCC1(C)C=Cc2c(O)c3c(c(CC=C(C)C)c2O1)O[C@]12C(C3=O)C(O)[C@@H]3C[C@H]1C(C)(C)O[C@@]2(C/C=C(/C)C(=O)O)C3=O` (stereo in doubt; 14), the IC50 (hela) stood at 630 nM.
Take `COc1cccc2c1C(=O)c1c(O)c3c(c(O)c1C2=O)C[C@@](O)(C(=O)CO)C[C@@H]3O[C@H]1C[C@H](N)[C@H](O)[C@H](C)O1` [DOXORUBICIN]: the IC50 (Homo sapiens, HeLa) was 410 nM.
On the same count and under the same terms, as for `CC(C)=CCc1c2c(c(O)c3c1OC(C)(C)C1CCC(C)=CC31)C(=O)C1=C[C@@H]3C[C@H]4C(C)(C)O[C@@](C/C=C(/C)C(=O)O)(C3=O)[C@@]14O2` (stereo partly specified) [GAMBOGEFIC ACID], the figure is 560 nM.
`CC(C)=CCC/C(C)=C/Cc1c(O)c2c(c3c1O[C@@H](C(C)(C)O)C3)O[C@]13C(=C[C@@H]4C[C@H]1C(C)(C)O[C@@]3(C/C=C(/C)C(=O)O)C4=O)C2=O` [GAMBOGENIFIC ACID] had a half-inhibitory concentration (IC50) (Homo sapiens, HeLa) of 1790 nM.
In the case of `CC(C)=CCC[C@]1(C)C=Cc2c(O)c3c(c(CC=C(C)C)c2O1)O[C@]12C(=C[C@@H]4C[C@H]1C(C)(C)O[C@@]2(C/C=C(/C)C(=O)O)C4=O)C3=O` [GAMBOGIC ACID], under “Homo sapiens, HeLa”, it took 700 nM to reach half-maximal inhibition (IC50).
Under “Homo sapiens, HeLa”, `CC(C)=CCc1c2c(c(O)c3c1O[C@]14C(=C[C@@H]5C[C@H]1C(C)(C)O[C@@]4(C/C=C(/C)C(=O)O)C5=O)C3=O)C=CC(C)(CC/C=C/C(C)(C)O)O2` (stereo partly specified) [OXYGAMBOGIC ACID] showed an IC50 of 1910 nM.
